Assay results of several laboratories.
Lines come from different studies, so protocols differ.
Target: Cannabinoid receptor 2 (CNR2, Homo sapiens, UniProt P34972)

CN(CCN1CCC(OC(=O)Nc2ccccc2-c2ccccc2)CC1)C(=O)c1ccc(CN2CCC(C(N)=O)CC2)cc1
inhibition (ligand displacement, radioligand; 1 µM): -2%

COCc1c(-c2cc3cc(C)cc(OC)c3s2)c2c(N)ncnn2c1CN1CCNC(=O)C1
inhibition (ligand displacement, radioligand; 10 µM): 2%

O=C(Nc1cccnn1)N1CCN([C@@H]2CCOc3cc(C(F)(F)F)ccc32)CC1
inhibition (ligand displacement; 20 µM): 23%

CCOC(=O)C(CC)(CCCSCCOCCOCCNc1ccc([N+](=O)[O-])c2nonc12)NC(=O)c1ccc(C2CC2)c(Cc2ccc(F)cc2)n1 (racemic)
Emax (cAMP, agonist): 100%

COc1ccc(S(=O)(=O)N2CCCCC2)cc1C
inhibition (ligand displacement, radioligand; 10 µM): < 30%

COc1cccc2c(C(=O)c3cccc4ccccc34)cn(CCN3CCOCC3)c12
inhibition (ligand displacement, radioligand; 1 µM, cell membranes): 100%

Clc1ccc2c(C3CCN(CCc4c[nH]c5ccccc45)CC3)c[nH]c2c1
inhibition (ligand displacement, radioligand; 10 µM): 11%

CCOC(=O)C(CC)(CCCSCCOCCOCCOCCOCCNC(=O)OC(C)(C)C)NC(=O)c1ccc(C2CC2)c(Cc2ccc(F)cc2)n1 (centres unmarked)
Emax (cAMP, agonist): 91%
